Assay outcomes deposited in PubChem by Sanford-Burnham Center for Chemical Genomics.
Hits are enriched below; roughly 0.72% of the tested compounds scored in any of these assays.
mIAP inh – mouse IAP inhibition. purified mouse IAP, CDP-Star luminescence, 30 min. 330,000 compounds, 0.2% hits. AID 2806. inhibition, % at 10 µM;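 active = inhibition of at least 40% at 10 µM in the primary screen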;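 also: plate controls were DMSO with enzyme for no effect and no enzyme wells for full effect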
bIAP inhibitor – blocks bovine intestinal alkaline phosphatase activity. purified bovine IAP, CDP-star luminescence, 30 min. inhibition, % at 20 µM. 190,000 tested, under 10 active. AID 1019;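 active = over 50% inhibition of intestinal alkaline phosphatase at 20 µM in the single-dose screen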
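Assay system: bovine IAP enzyme; medium: DEA buffer 100 mM, pH 9.8, with MgCl2 1.0 mM, ZnCl2 0.02 mM; doses: 20 µM single dose; incubation: enzyme reaction for 30 min at room temperature; detection: CDP-star luminescence signal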
hIAP inh – human IAP inhibition | 330,000 compounds, 0.12% hits | P09923 | purified IAP, CDP-Star luminescence, 30 min | inhibition, % at 10 µM;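 active = inhibition reaching a set limit with compound at 10 µM in the primary screen, cut at about 35% in these data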;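 also: plate controls were DMSO wells with enzyme for no effect and no-enzyme buffer wells for full effect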
Target sequence (P09923 whole entry, looked up): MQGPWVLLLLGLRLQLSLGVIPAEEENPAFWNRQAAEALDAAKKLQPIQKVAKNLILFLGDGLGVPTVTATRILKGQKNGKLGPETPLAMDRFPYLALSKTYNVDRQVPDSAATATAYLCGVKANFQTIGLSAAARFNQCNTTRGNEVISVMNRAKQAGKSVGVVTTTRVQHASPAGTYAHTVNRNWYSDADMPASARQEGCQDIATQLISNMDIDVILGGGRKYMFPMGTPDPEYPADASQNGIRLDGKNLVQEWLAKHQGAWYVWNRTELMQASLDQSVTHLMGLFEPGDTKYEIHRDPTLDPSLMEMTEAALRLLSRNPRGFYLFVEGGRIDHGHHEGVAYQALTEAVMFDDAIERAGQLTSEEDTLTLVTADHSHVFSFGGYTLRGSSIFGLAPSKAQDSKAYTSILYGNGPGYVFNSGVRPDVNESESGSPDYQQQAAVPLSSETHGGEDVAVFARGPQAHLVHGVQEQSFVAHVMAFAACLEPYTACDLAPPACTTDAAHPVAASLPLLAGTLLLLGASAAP
hIAP activ – human IAP activation; P09923; activation factor at 10 µM; 330,000 compounds, 0.16% hits; purified human IAP, CDP-Star luminescence, 30 min; hits give high values; 1 = vehicle-only enzyme, 0 = enzyme-free background;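 active = activation factor of the enzyme at least 2-fold when tested at 20 µM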
mIAP activ – mouse IAP activation. muIAP, CDP-Star luminescence, 30 min; hits give high values; 1 = vehicle-only enzyme signal, 0 = enzyme-free wells. activation factor at 10 µM. 330,000 compounds, 0.24% hits;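 active = activation factor of at least 2 at 20 µM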
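System: mouse IAP enzyme. Reagent: CDP-Star chemiluminescent phosphatase substrate. Benchmarks: DMSO wells, no-enzyme wells. Times: 30 min enzyme-substrate-compound incubation at room temperature. Detection: luminescence from enzymatic CDP-Star hydrolysis. Doses: test compounds delivered from DMSO solution.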
bIAP act – increases bovine intestinal alkaline phosphatase activity. 200,000 compounds, 0.17% hits. purified bovine IAP, CDP-star luminescence, 30 min; hits give high values; fold of DMSO-control signal, blank-subtracted. activation factor at 20 µM;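 active = activation factor of 2 or more at 20 µM, a signal rise over negative controls twice the positive control's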
mIAP inh confirm – mouse IAP inhibition confirmation; shares compounds with mIAP inh; purified mouse IAP, CDP-Star luminescence, 30 min; inhibition, % at 10 µM; 11,000 compounds, 4.7% hits;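 active = inhibition of at least 40% at 10 µM in either of the two replicates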;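 also: plate controls were DMSO wells with enzyme for no effect and buffer wells lacking enzyme for full effect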
Active calls of the source: *; · = not tested or not shown.

SMILES | mIAP inh | bIAP inhibitor | hIAP inh | hIAP activ | mIAP activ | bIAP act | mIAP inh confirm
Cc1ccc(NC(=O)CN(C)S(=O)(=O)c2ccc3[nH]c(=O)oc3c2)c(C)c1 | 63* | · | 6 | 0.94 | 0.37 | · | 88*
O=C(CN1C(=O)/C(=C/c2ccco2)SC1=S)Nc1ccc(C(=O)O)c(O)c1 | 67* | · | 16 | 0.84 | 0.33 | · | 86*
CCOC(=O)c1ccc(NC(=O)NCCc2ccccc2OC)cc1 | -182 | -12 | -25 | 1.2 | 2.8* | 1.1 | -101
O=C(Nc1cccc(Cl)c1)Nc1cc(S(=O)(=O)N2CCCCC2)ccc1Cl | -257 | 21 | -11 | 1.1 | 3.6* | 0.8 | -108
NC(=O)C1CCN(C(=O)c2cc(Cl)c3c(c2)OCCO3)CC1 | -13 | · | -10 | 1.1 | 1.1 | · | ·
COc1ccc(N=c2scc(-c3ccc(S(=O)(=O)N4CCOCC4)cc3)n2CCCO)cc1 | · | 7 | · | · | · | 0.9 | ·
COCCCNC(=O)C[C@H]1C[C@H](C(=O)N(C(C)C)C(C)C)[C@@]2(C)c3[nH]c4cc(CCC(=O)N(C)C)ccc4c3CCN2C1=O | -13 | · | · | · | 1.1 | · | ·
O=C(Cc1ccc2c(c1)OCO2)NN=Cc1ccc([N+](=O)[O-])o1 | 54* | · | -15 | 1.2 | 0.46 | · | 69*
C=CCc1cccc2cc(C(=O)NNC(=O)CC#N)c(=O)oc12 | 45* | · | -5 | 1 | 0.55 | · | 55*
O=C1CCC(C(=O)Nc2cc(C(F)(F)F)ccc2-n2cncn2)=NN1 | -10 | · | -7 | 1.1 | 1.1 | · | ·
Cc1ccc(NS(=O)(=O)c2ccc3[nH]c(=O)oc3c2)c(C)c1 | 80* | · | 6 | 0.94 | 0.2 | · | 85*
Cc1cc(/C=N/n2cnnc2)c(C)n1-c1ccc(Cl)cc1 | 0 | 10 | -1 | 1 | 1 | 0.9 | ·
COc1ccc(NC(=O)CCNS(=O)(=O)c2ccc3[nH]c(=O)oc3c2)cc1Cl | 44* | · | 13 | 0.87 | 0.56 | · | 65*
O=c1oc(-c2ccc(O)c(O)c2)cc2cccc(O)c12 | 23 | · | 13 | 0.87 | 0.77 | · | ·
Cc1ccc(NC(=O)NCC2CCN(Cc3cc(C)ccc3Cl)CC2)c(C)c1 | -391 | -9 | -49 | 1.5 | 4.9* | 1.1 | -87
C[N+](C)(C)C(Cc1ccccc1)C(=O)[O-] (stereo not drawn) | 47* | · | 14 | 0.86 | 0.53 | · | 51*
CC(=O)OCC(=O)c1c[nH]c2ccccc12 | 2 | -8 | 12 | 0.89 | 0.97 | 1.1 | ·
Cc1onc(C(=O)NC2CCCCC2)c1[N+](=O)[O-] | -1 | · | 13 | 0.87 | 1 | · | ·
C[C@H](CO)N1C[C@H](C)[C@@H](CN(C)S(=O)(=O)c2ccc(F)cc2)Oc2ccc(NC(=O)NC3CCCCC3)cc2C1=O | -317 | · | -27 | 1.3 | 4.2* | · | -120
CC(C(=O)N(C)C1CCS(=O)(=O)C1)N1C(=O)/C(=C/c2ccco2)SC1=S (stereo not drawn) | 40* | · | -7 | 1.1 | 0.6 | · | 50*
CC(=O)N1CCCC(C(=O)c2ccc(Oc3ccccc3)cc2)C1 (stereo not drawn) | 2 | 1 | -20 | 1.2 | 0.98 | 1 | ·
O=C(Nc1ccc(Br)cc1)NC1CCCCCCC1 | -399 | · | -6 | 1.1 | 5* | · | -174
CN(C)CC#Cc1cncc(C(=O)NNC(=O)Nc2ccc(Cl)cc2)c1 | -1 | · | -45 | 1.4 | 1 | · | ·
Cc1c(Br)c(O)c(Br)c2sc(=O)oc12 | 59* | · | -9 | 1.1 | 0.41 | · | 65*
Cc1cnc(C(=O)OCC(=O)Nc2cc(-c3ccccc3)nn2-c2ccccc2)cn1 | 13 | · | -13 | 1.1 | 0.87 | · | ·
SMILES | mIAP inh | bIAP inhibitor | hIAP inh | hIAP activ | mIAP activ | bIAP act | mIAP inh confirm
CCOc1ccc(NS(=O)(=O)c2cc(C(=O)N(CC)CC(=O)NCc3cccs3)ccc2C)cc1 | 8 | · | 1 | 0.99 | 0.92 | · | ·
C[C@@H]1O[C@@H](OC2C(O)C(OCCc3ccc(O)c(O)c3)OC(CO)C2OC(=O)/C=C/c2ccc(O)c(O)c2)[C@H](O)[C@H](O)[C@H]1O (stereo partly drawn) | 46* | · | 26 | 0.74 | 0.54 | · | 42*
O=C(N/N=C/c1cc(Cl)cc([N+](=O)[O-])c1O)c1ccc2c(c1)OCO2 | 60* | · | 20 | 0.8 | 0.4 | · | 68*
Nc1nc(-c2cccs2)cs1 | 46* | 6 | -8 | 1.1 | 0.54 | 0.9 | 52*
COc1ccc(C(=O)N2CCN(CCCc3ccccc3)CC2)cc1OC | -1 | · | -11 | 1.1 | 1 | · | ·
CCOc1cccc(C(=O)NNC(=O)C2C3C=CC(C3)C2C(=O)O)c1 (stereo not drawn) | -6 | · | 2 | 0.98 | 1.1 | · | ·
Cc1ccccc1-c1n[nH]c(=S)n1/N=C/C=C/c1ccco1 | 44* | · | -4 | 1 | 0.56 | · | 50*
COc1ccc(/C=N/N2C(=O)CSC2=S)cc1 | 47* | -16 | -3 | 1 | 0.53 | 1.2 | 60*
O=C1NC(Cc2ccc(O)cc2)c2nc3ccc(Br)cc3c(=O)n2-c2ccc(Cl)cc21 (stereo not drawn) | -10 | · | -2 | 1 | 1.1 | · | ·
O=C(Nc1ccncc1)Nc1cccc(C(F)(F)F)c1 | -8 | · | -3 | 1 | 1.1 | · | ·
Oc1cc2c(cc1O)C1c3ccc(O)c(O)c3OCC1(O)C2 (stereo not drawn) | 74* | 48 | 6 | 0.94 | 0.26 | 0.5 | 64*
COc1ccc(CN2C3CCCC2CC(NC(=O)Nc2ccccc2)C3)cc1 (stereo not drawn) | -426 | 9 | 18 | 0.82 | 5.3* | 0.9 | -365
O=C(Nc1cc(S(=O)(=O)N2CCOCC2)ccc1Cl)c1ccncc1 | 5 | · | -5 | 1 | 0.95 | · | ·
O=C(N/N=C/c1cc2c(cc1[N+](=O)[O-])OCO2)c1ccccn1 | 40* | · | 0 | 1 | 0.6 | · | 58*
COC(=O)c1ccc(NC(=O)Nc2cccc(F)c2)cc1 | -160 | 11 | -1 | 1 | 2.6* | 0.9 | -97
CC(C)n1cc(CN2CCC(n3nccc3NC(=O)C3CCCC3)CC2)cn1 | -2 | · | 6 | 0.94 | 1 | · | ·
Oc1ccc(/C=N\Nc2cc(N3CCOCC3)nc(N3CCOCC3)n2)c(O)c1 | 15 | -8 | 10 | 0.9 | 0.85 | 1.1 | ·
O=C(O)c1ccc(CSc2n[nH]c(-c3ccco3)n2)cc1 | 58* | 12 | -5 | 1.1 | 0.42 | 0.9 | 86*
Cc1cccc(C)c1NC1=NC2(CCCCC2)N=C(N)N1 | -4 | -20 | -24 | 1.2 | 1 | 1.2 | ·
Oc1cccc(C=Nc2cccc3ccccc23)c1O | 38 | · | -5 | 1.1 | 0.62 | · | ·
CN(c1cccc(NC(=O)CN(c2ccc(Cl)c(Cl)c2)S(=O)(=O)c2ccccc2)c1)S(C)(=O)=O | -53 | -2 | 7 | 0.93 | 1.5 | 1 | ·
CC(=Nc1ccc(O)cc1)c1sc2ccccc2c1O | 13 | 14 | 9 | 0.91 | 0.87 | 0.9 | ·
